Compound activity (PubChem)
M4 ag = CHRM4 agonism in calcium assay; hit rate 0.14% among 360,000; AID 624127; CHO-K1 hM4/Gqi5, Fluo-8 calcium fluorescence; vehicle 0%, full acetylcholine response 100%; P08173; activation, % at 3 µM;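 active = activation above the run mean over all test wells plus 3 SD, cut at about 32% in these data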;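 note: peak over basal fluorescence ratio per well then scaled between controls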
Target sequence (P08173 whole entry, looked up): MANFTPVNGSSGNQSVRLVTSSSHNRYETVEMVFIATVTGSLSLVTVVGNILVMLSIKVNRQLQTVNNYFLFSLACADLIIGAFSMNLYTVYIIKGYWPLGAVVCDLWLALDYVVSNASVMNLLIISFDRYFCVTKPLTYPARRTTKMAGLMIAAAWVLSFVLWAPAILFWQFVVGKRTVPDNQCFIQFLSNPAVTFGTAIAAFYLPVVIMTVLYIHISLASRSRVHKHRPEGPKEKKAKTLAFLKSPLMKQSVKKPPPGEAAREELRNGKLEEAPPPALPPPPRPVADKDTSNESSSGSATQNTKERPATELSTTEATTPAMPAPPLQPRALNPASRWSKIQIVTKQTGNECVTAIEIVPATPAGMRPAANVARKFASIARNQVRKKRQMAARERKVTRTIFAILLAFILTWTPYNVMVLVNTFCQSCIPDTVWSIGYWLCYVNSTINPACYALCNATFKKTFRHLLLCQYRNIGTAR
CHRM4 antagonist = blocks acetylcholine activation of human M4 receptor | CHO-hM4 cells, ACh EC80, Fluo-8 calcium fluorescence | P08173 | AID 624125 | hit rate 0.73% among 360,000 | inhibition, % at 3 µM;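 active = inhibition above its plate's cutoff, the mean inhibition of sample wells plus 3 SD, cut at about 27% in these data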
CHRM4 PAM = CHRM4 positive allosteric modulation. CHO-K1 hM4/Gqi5, Fluo-8 calcium fluorescence, ACh EC20; 0% = ACh EC20, 100% = maximal ACh. activation, % at 3 µM. hit rate 0.4% among 360,000. AID 624126;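 active = activation above its plate's cutoff, the mean activation of sample wells plus 3 SD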
CHRM5 PAM = potentiates acetylcholine response at human M5 receptor. P08912. CHO-K1 hM5, Fluo-8 calcium, ACh EC20 PAM; 0% = ACh EC20, 100% = ACh EC100. activation, % at 3 µM. hit rate 0.3% among 360,000. AID 624038;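 active = activation above the run cutoff, the mean activation of all test compounds plus 3 SD, cut at about 18% in these data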
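Assay system: CHO-K1 hM5 cells / Incubation: Fluo-8 loading 80 min at 37 °C plus 30 min room temperature / Technique: Fluo-8 calcium dye fluorescence, kinetic read / Repeats: single replicate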
M5 ag = agonists of human muscarinic M5 receptor (CHRM5); CHO-K1 hM5 cells, Fluo-8 calcium fluorescence; 0% DMSO wells, 100% maximal acetylcholine response; activation, % at 3 µM; hit rate 0.19% among 360,000; AID 624037;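 active = activation above the run's mean over test compounds plus 3 SD, cut at about 23% in these data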;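 note: signal is peak over basal fluorescence ratio across the kinetic read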
M5 antag = antagonists of human muscarinic M5 receptor (CHRM5); P08912; CHO-hM5 cells, Fluo-8 calcium fluorescence, ACh EC80; inhibition, % at 3 µM; hit rate 0.59% among 360,000; AID 624040;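 active = inhibition above a per-plate cutoff, the mean of that plate's test compounds plus 3 SD, cut at about 27% in these data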
Large screens that a line does not name were inactive. Sampled rows, rich in hits. Any-hit rate of the full collection: about 1.8%.

CCOC(=O)C1CCCN(Cc2nc3ccc([N+](=O)[O-])cc3c(=O)n2-c2ccc(OC)cc2OC)C1 (stereo unspecified)	M5 ag 29.2
O=C(O)CC(NC(=O)CCC1CCCCC1)c1cc([N+](=O)[O-])ccc1Cl (stereo unspecified)	none
Cc1n[nH]c(=O)nc1NC(C)c1ccccc1 (stereo unspecified)	CHRM4 antagonist 28
CN1CCN(C2Cc3cc(F)ccc3Sc3ccc(Cl)cc32)CC1 (stereo unspecified)	CHRM4 antagonist 84, M5 antag 80
COC(=O)c1c(NC(C)=O)sc(C)c1C	none
O=C1c2cccc3c([N+](=O)[O-])ccc(c23)C(=O)N1c1ccccn1	M5 antag 27.9
O=S(=O)(Nc1ccc2c(c1)OCO2)c1cccs1	CHRM5 PAM 34
CN(C(=O)COC(=O)c1cc2ccccc2cc1O)c1c(N)n(Cc2ccccc2)c(=O)[nH]c1=O	none
CN(C)CCCn1c(SCc2c(Cl)cccc2Cl)nnc1-c1ccncc1	CHRM4 PAM 22.4
CCOC(=O)CC1CCCCN1C(=O)c1cc(COc2cccc3cnccc23)on1 (stereo unspecified)	M4 ag 32, CHRM4 antagonist 55, M5 antag 40
Cc1ccc2c(Cl)c(C(=O)NCC(c3ccco3)N3CCCC3)sc2c1 (stereo unspecified)	M5 antag 27
CCCn1c(Cc2ccccc2)n[nH]c1=S	none
O=C1NC[C@@H](CCCCN2C[C@H](Cc3ccccc3)N(CC3CCCCC3)C(=O)C2=O)N(CC2CCCCC2)C1=O	M4 ag 59
O=[N+]([O-])c1ccc(NN=Cc2cccc(O)c2)nc1	none
Cc1cccc(NC(=S)NN2CCN(C)CC2)c1C	none
Cc1csc2ncnc(N3CCN(C(=S)Nc4ccc(C(F)(F)F)cc4)CC3)c12	none
O=C1c2ccccc2C(Nc2ccc(F)c(Cl)c2)N1c1ccccn1 (stereo unspecified)	none
O=C(NCc1ccco1)c1cccc(NS(=O)(=O)c2cccc(F)c2)c1	none
CN(CCOC(=O)C1c2ccccc2Oc2ccccc21)C(C)(C)C	CHRM4 antagonist 99, M5 antag 98
O=C1NC2c3ccccc3C(=O)N2c2c1cnn2-c1ccccc1 (stereo unspecified)	CHRM4 PAM 18
COc1ccc(C(=O)NCC(=O)NCC(=O)OCc2ccc(Br)cc2)cc1	none
Cc1cccc(C)c1NC(=O)c1nc(S(=O)(=O)Cc2ccccc2)ncc1Cl	none
CN1CCN(C2Cc3ccc(F)cc3Sc3cc(F)c(Cl)cc32)CC1 (stereo unspecified)	none
CN1CCN(c2nc(-c3ccc(Cl)cc3)nc3ccccc23)CC1	none
Cc1ccccc1OCCC(=O)Nc1cc(S(=O)(=O)N2CCCCC2)ccc1N1CCN(C)CC1	M4 ag 56
CSc1ccccc1NC(=O)CSCc1ccc(C)cc1	none
COc1ccc(N2CCN(S(=O)(=O)c3c(C)nc4sccn4c3=O)CC2)cc1	none
CCc1ccc(S(=O)(=O)NCc2ccc(C(=O)NCCN(Cc3ccccc3)C(C)C)cc2)cc1	M5 antag 29.1
CCC1CCCCN1CCCNC(=O)c1ccc2c(c1)N(Cc1c(F)cccc1Cl)C(=O)CS2 (stereo unspecified)	CHRM4 antagonist 99.5, M5 antag 75.5
Cc1[nH]c(=O)c(C#N)c(C)c1CCC(=O)Nc1cc(S(C)(=O)=O)ccc1Cl	CHRM4 PAM 20
COc1ccc(C(C[N+](=O)[O-])c2c(C)[nH]c3ccccc23)cc1OC (stereo unspecified)	CHRM5 PAM 19
C#Cc1cccc(Nc2nc(NCc3ccccc3)nc3ccsc23)c1	CHRM4 antagonist 27
O=C(NCc1ccc(F)cc1)c1cc(C(=O)C2CC2)c[nH]1	none
CCOC(=O)C1CCN(S(=O)(=O)c2ccc3c(c2)CCN3C(C)=O)CC1	M5 antag 31.8
COc1ccc(S(=O)(=O)N2CC3CCCN3c3ccc(C(F)(F)F)cc32)cc1 (stereo unspecified)	CHRM4 antagonist 29.8
N#Cc1ccccc1OCCCN1CCC(C(O)(c2ccccc2)c2ccccc2)CC1	CHRM4 antagonist 27.1
